This note sets out measurements from PMC3016090 (ChemMedChem, 2009).

Data set [1] concerns the target T1, FAAH (Rattus norvegicus, UniProt P97612).
T1 sequence (P97612 1-579): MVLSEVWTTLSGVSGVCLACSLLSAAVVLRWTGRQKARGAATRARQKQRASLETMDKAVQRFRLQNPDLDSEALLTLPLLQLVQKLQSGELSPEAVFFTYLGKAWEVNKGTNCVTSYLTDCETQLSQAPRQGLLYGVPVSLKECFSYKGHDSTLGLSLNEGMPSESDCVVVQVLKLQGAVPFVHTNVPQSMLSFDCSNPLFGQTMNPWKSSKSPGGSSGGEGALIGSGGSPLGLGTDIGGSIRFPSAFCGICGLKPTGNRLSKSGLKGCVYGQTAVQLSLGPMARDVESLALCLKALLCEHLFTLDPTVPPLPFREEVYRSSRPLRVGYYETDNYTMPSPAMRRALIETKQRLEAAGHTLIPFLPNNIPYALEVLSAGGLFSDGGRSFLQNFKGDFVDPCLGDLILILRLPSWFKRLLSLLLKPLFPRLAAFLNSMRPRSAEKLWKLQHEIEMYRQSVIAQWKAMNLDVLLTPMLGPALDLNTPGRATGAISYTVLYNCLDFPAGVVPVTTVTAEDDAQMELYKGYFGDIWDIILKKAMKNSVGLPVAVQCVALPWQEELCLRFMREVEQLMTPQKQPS
The experiment in a line: FAAH activity in vitro, rat brain membranes, [3H]-anandamide hydrolysis. The format is biochemical.

A further data set in a line: Stability in rat plasma. The format is in vitro ADME. Particulars: for Rat Plasma t1/2: 80% rat plasma in PBS pH 7.4, 37 °C; for half-life at 1 μM: rat, pooled rat plasma diluted to 80% (vol/vol) with PBS, pH 7.4. The method, boiled down: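 Heparinized rat blood from cardiac puncture gave plasma (1,900 x g), pooled and diluted to 80% v/v with 100 mM PBS, pH 7.4. Test compound was added from a 100 μM DMSO stock and incubated at 37 °C with shaking. Timed samples were quenched in ice-cold acetonitrile, spun, and analysed by reversed-phase HPLC-UV against plasma calibration curves. Apparent t1/2 came from log-concentration-versus-time regression.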

The nature of data set [2]: Stability in phosphate buffered saline at pH 7.4. Format: physicochemical. Particulars: PBS pH 7.4, 37 °C; for pH 7.4 (%), percent remaining after 24 h incubation: 1 μM compound. The essentials:
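Test compound at 1 μM final (1% DMSO) in 10 mM PBS, pH 7.4, at 37 °C. Aliquots were taken at intervals and quantified by LC against calibration curves built in spiked PBS. Reported as percent remaining after 24 h.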

Data set [3] concerns the target T2, FAAH (Mus musculus, UniProt O08914).
T2 sequence (O08914 1-579): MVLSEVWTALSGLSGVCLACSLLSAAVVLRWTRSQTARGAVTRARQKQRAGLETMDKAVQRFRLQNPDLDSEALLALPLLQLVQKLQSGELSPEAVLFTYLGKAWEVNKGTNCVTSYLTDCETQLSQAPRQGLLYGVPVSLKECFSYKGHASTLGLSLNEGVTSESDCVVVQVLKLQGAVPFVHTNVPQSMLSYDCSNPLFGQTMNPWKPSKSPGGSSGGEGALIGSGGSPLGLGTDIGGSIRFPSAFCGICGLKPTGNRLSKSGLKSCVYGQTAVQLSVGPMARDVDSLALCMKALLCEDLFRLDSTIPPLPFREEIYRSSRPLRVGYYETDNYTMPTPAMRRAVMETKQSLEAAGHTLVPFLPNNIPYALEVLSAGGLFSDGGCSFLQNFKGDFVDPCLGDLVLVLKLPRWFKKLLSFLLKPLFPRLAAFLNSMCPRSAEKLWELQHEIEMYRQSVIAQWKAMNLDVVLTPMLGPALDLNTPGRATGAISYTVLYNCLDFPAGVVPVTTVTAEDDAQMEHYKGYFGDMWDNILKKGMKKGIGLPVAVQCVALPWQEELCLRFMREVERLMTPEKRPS
The experiment in a line: Brain FAAH activity measured ex vivo after i.p. administration in mice. To be noted: for ID50 / Percent FAAH activity remaining at 1 mg-kg^−1 / inhibition of brain FAAH activity in vivo: mice; for ID50 / inhibition of brain FAAH activity in vivo: i.p.; for ID50: brain FAAH activity ex vivo; for ED50: mouse, ip, read-out: ID50; for Percent FAAH activity remaining at 1 mg-kg^−1: 1 mg-kg^−1 i.p., brain FAAH ex vivo, printed in ID50 column; for inhibition of brain FAAH activity in vivo: doses up to 1 mg-kg^−1. The method, boiled down: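 Mice received a single i.p. injection. Brains were frozen in liquid N2, thawed, homogenized in 10 vol ice-cold 50 mM Tris pH 7.5 with 0.32 M sucrose, and spun at 1000 x g for 10 min at 4 °C. Homogenate (50 μg protein) was incubated for 30 min at 37 °C in 50 mM Tris pH 7.5 with 0.05% fatty acid-free BSA and 10 μM anandamide plus [3H]-anandamide. Reactions were stopped with chloroform/methanol (1:1), and aqueous-layer radioactivity was scintillation counted.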

Data set [4] in a line: Brain tissue and serum drug levels in mice by LC/MS. Format: in vivo, mouse. Particulars: 1 mg-kg^−1 i.p.; for AUC in the brain: 2 h time-course, n = 3; for Cmax in brain tissue: single administration, n = 3 per timepoint.
A further data set concerns liver carboxylesterases. Format: biochemical. To be noted: rat liver microsomes, 30, 100 and 300 nM. The essentials:
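Commercial rat liver microsomes (2.5 μg) were preincubated with test compound for 30 min at room temperature. p-Nitrophenylacetate was then added (1 mM final). After 20 min, p-nitrophenol formation was read as absorbance at 405 nm.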

[5] abbreviates: rat brain membranes, 10 μM anandamide, no pre-incubation.

The structures appear in SMILES notation. Where two headings read alike, the source gives them in different places. Marks after values point to notes of the source that are not given here. Where only a bound is given, the exact number is not on record here.

Consider `O=C(NCCCCc1ccccc1)Oc1cccc(-c2ccccc2)c1` [Compound 1b], for which 9.4 ± 2.8 nM corresponded to half-maximal inhibition against FAAH [1] (setting [5]) (IC50). Also, the “Rat Plasma t1/2” value in “Stability in rat plasma” was determined as 6.6 ± 0.7 min. Also, the “plasma t1/2, fold shorter than URB524” value in “Stability in rat plasma” (rat plasma, versus URB524) is “approximately 6 fold”. In addition, in data set [2], the “pH 7.4 (%), percent remaining after 24 h incubation” value (“pH 7.4 (%), percent remaining” for short) is 35.9 ± 2.7%. On FAAH [3], this compound gave an ID50 of 0.96 mg/kg.
In turn, `O=C(NC1CCCCC1)Oc1cccc(-c2ccccc2)c1` [Compound 1a] came in with an IC50 at FAAH [1] (setting [5]) of 25.6 ± 2 nM. In addition, in the data set “Stability in rat plasma”, the “Rat Plasma t1/2” value worked out at 42.7 ± 3.7 min. Moreover, the “pH 7.4 (%), percent remaining” value in data set [2] turned out to be 41.1 ± 1.1%. For the same compound, in data set [4], the “AUC in the brain” value stood at 2589 ± 423 arbitrary units and the “Cmax in brain tissue” value came to 74 ± 3 pmol/g. At FAAH [3], this compound returned an ID50 of 0.81 mg/kg.
Regarding `Nc1ccc(OC(=O)NC2CCCCC2)cc1-c1ccccc1` [Compound 1h, Cyclohexylcarbamic acid 6-aminobiphenyl-3-yl ester], at FAAH [1], the IC50 came to 27.2 ± 4.8 nM. In data set [2], the “pH 7.4 (%), percent remaining” value stood at 89.0 ± 0.5%. Further, the “effect on liver carboxylesterase activities compared to URB597” value in the data set on liver carboxylesterases is recorded as “reduced effects on liver carboxylesterase activities”. Moreover, on FAAH [3], the ED50 worked out at 0.18 mg/kg.
At FAAH [1] (setting [5]), `O=C(NCCCCCCCCc1ccccc1)Oc1cccc(-c2ccccc2)c1` [Compound 1c] showed an IC50 of 5.4 ± 0.5 nM. For the same compound, the “in vitro FAAH potency relative to parent URB524 (times more potent)” value on FAAH [1] (ratio of IC50 versus URB524) is “approximately 5 fold”. Moreover, the “Rat Plasma t1/2” value in “Stability in rat plasma” worked out at 7.0 ± 0.1 min. For the same compound, the “pH 7.4 (%), percent remaining” value in data set [2] is reported as 65.9 ± 3.1%. Moreover, on FAAH [3], the “Percent FAAH activity remaining at 1 mg-kg^−1” value stood at 105% ^[b] and the “inhibition of brain FAAH activity in vivo” value was “completely inactive in vivo”.
The compound `NC(=O)c1cccc(-c2cccc(OC(=O)NCCCCCCCCc3ccccc3)c2)c1` [Compound 1f, 8-Phenyloctylcarbamic acid 3′-carbamoylbiphenyl-3-yl ester] yielded a 50% inhibitory concentration (IC50) on FAAH [1] of 0.26 ± 0.02 nM. Further, the half-life at 1 μM in “Stability in rat plasma” was 4 ± 0.1 min. Further, the “pH 7.4 (%), percent remaining” value in data set [2] amounted to 42.8 ± 1.4%. Also, the “drug levels in serum and brain after administration” value in data set [4] is “little or no increase in drug levels in serum and brain”. On FAAH [3], the “Percent FAAH activity remaining at 1 mg-kg^−1” value is reported as 65%^b and the “inhibition of brain FAAH activity in vivo” value was “little or no”.
With `O=C(NC1CCCCC1)Oc1ccc([N+](=O)[O-])c(-c2ccccc2)c1` [Compound 1i, Cyclohexylcarbamic acid 6-nitrobiphenyl-3-yl ester], the IC50 against FAAH [1] was > 30000 nM. Further, the “pH 7.4, value expressed as t1/2” value in data set [2] was 1.7 ± 0.1 ^[c] min.
Turning to `NC(=O)c1cccc(-c2cccc(OC(=O)NC3CCCCC3)c2)c1` [Compound 1d], in the data set “Stability in rat plasma”, the half-life at 1 μM was determined as 33 ± 0.5 min. Also, the “pH 7.4 (%), percent remaining” value in data set [2] turned out to be 40.2 ± 0.6%. Further, in data set [4], the “AUC in the brain” value was found to be 6036 ± 899 arbitrary units and the “Cmax in brain tissue” value was 226 ± 29 pmol/g. The ED50 on FAAH [3] was 0.22 mg/kg.
